Our source for the IC50, Ki and half-life values is ChEMBL document CHEMBL4014355 (J Med Chem, 2017).

A short description of series [1]: Inhibition of 5-FAM tracer binding to WDR5 delta23 mutant (24 to 334 residues) (unknown origin) expressed in Escherichia coli Rosetta 2 (DE3) cells after 3 hrs by fluorescence polarization assay. On the set-up: species or system Homo sapiens.
The target in series [2] is MLL1-ASH2L/RbBP5/WDR5/DPY30 (Homo sapiens, UniProt P61964). Nature of the series: Inhibition of human N-terminal GST-tagged MLL1 (3735 to 3973 residues) interaction with human full length N-terminal 6xHis-tagged ASH2L/N-terminal 6xHis-tagged human full length RbBP5/human N-terminal 6xHis-tagged WDR5/human full length N-terminal 6xHis-tagged DPY30 assessed as decrease in H3K4me1-2 methylation preincubated for 30 mins followed by SAM/nucleosome mixture addition measured after 120 mins in absence of light by AlphaLISA assay. The format is protein assay.

In a further series the test system is MOLM-13. Nature of the series: Cytotoxicity against human MOLM13 cells harboring MLL-AF9 fusion protein assessed as cell growth inhibition after 4 days by WST8 assay. The format is functional, cell-based. Particulars: MOLM-13, 96 h. In short, it runs like this:
(§1)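 Cells (MOLM-13 with MLL-AF9, MV4-11 with MLL-AF4, HL-60 with no MLL fusion) seeded at 1 × 10^4 cells/well and exposed to a range of inhibitor concentrations for 4 days, with 0.2% DMSO final in the medium. Viability was read by WST-8 kit. Three independent experiments, each in triplicate.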

For a further series, the system named is MV4-11. Briefly: Cytotoxicity against human MV4-11 cells harboring MLL-AF4 fusion protein assessed as cell growth inhibition after 4 days by WST8 assay. The format is functional, cell-based. Particulars: MV4-11, 96 h. In short, it runs like this: as §1
On the technique in general: Tetrazolium dyes change colour on reduction, which living cells bring about.

A further series relates to HL-60. Nature of the series: Cytotoxicity against human HL60 cells lacking MLL translocation assessed as cell growth inhibition after 4 days by WST8 assay. The format is cell-based. The settings on record: HL-60, 96 h. In short, it runs like this: as §1
Series [3] in a line: Half life in human microsomes. The format is ADME, Microsome.
Series [4] in a line: Half life in rat microsomes. Format: ADME, Microsome.
Series [5] is described as follows: Half life in mouse microsomes. The format is ADME, Microsome.

Bridge positions count the residues as written; N and C are the ends. Square brackets hold non-standard residues; d marks the D form. Peptide text beside a SMILES is read from it. * marks the point of attachment. Arg(Me2s) = CN=C(NC)NCCC[C@H](N)C(=O)O; Arg(Me) = CNC(=N)NCCC[C@H](N)C(=O)O; d(αMeK) = C[C@@](N)(CCCCN)C(=O)O; dPhg = N[C@@H](C(=O)O)c1ccccc1; dOrn = NCCC[C@@H](N)C(=O)O; dDab = NCC[C@@H](N)C(=O)O; Isobutyryl = CC(C)C(=O)*; dDap = NC[C@@H](N)C(=O)O; Abu = CC[C@H](N)C(=O)O

By IC50 is commonly meant the midpoint of a concentration-inhibition curve. The term Ki denotes a measure of affinity in units of concentration, obtained from inhibition or displacement. A high value points to weaker binding. With `CC[C@@H]1NC(=O)[C@H](CCCN/C(=N/C)NC)NC(=O)[C@](C)(NC(=O)C(C)C)CCCCNC(=O)[C@@H](c2ccccc2)NC1=O` (Isobutyryl-[d(αMeK)][Arg(Me2s)][Abu][dPhg]; lactam 1-C), the IC50 in series [1] came to 0.0024 µM; in series [2], 1.26 µM; with MOLM-13, 31.5 µM; with MV4-11 it was 15.2 µM; with HL-60 it was 84.8 µM. The same molecule displayed a Ki in series [1] of less than 0.001 µM.

The term half-life denotes how long it takes for the measured level to halve. A low value points to fast loss. On to `CCC(CC)(NC(=O)C(C)C)C(=O)N[C@@H](CCCNC(=N)N)C(=O)NC1(C(=O)NC(c2ccccc2)c2ccccc2)CCCC1`, for which the half-life in series [3] was 4 min; in series [4], 34 min; in series [5], 44 min.

On to `CC[C@@H]1NC(=O)[C@H](CCCNC(=N)N)NC(=O)[C@](C)(NC(=O)C(C)C)CCCCN(C)C(=O)[C@@H](c2ccc(Cl)cc2)NC1=O.O=C(O)C(F)(F)F`, for which the results for the IC50 in series [1] and in series [2] were 0.0015 µM and 0.124 µM, respectively. The molecule also displayed a Ki in series [1] of less than 0.001 µM. Further, the half-life in series [3], in series [4] and in series [5] was more than 60 min each time.

`CC[C@@H]1NC(=O)[C@H](CCCNC(=N)N)NC(=O)[C@H](NC(=O)C(C)C)CCNC(=O)[C@@H](c2ccccc2)NC1=O` (Isobutyryl-[dDab]R[Abu][dPhg]; lactam 1-C): the IC50 in series [1] is 0.0062 µM; in series [2], 1.8 µM; in the series on MOLM-13, 42.8 µM; in the series on MV4-11, 43.4 µM; in the series with HL-60, more than 100 µM. This molecule also showed a Ki in series [1] of 0.0008 µM.

In series [1], `CC[C@@H]1NC(=O)[C@H](CCCNC(=N)N)NC(=O)[C@H](NC(=O)C(C)C)CNC(=O)[C@@H](c2ccccc2)NC1=O` (Isobutyryl-[dDap]R[Abu][dPhg]; lactam 1-C) yielded an IC50 of 1.19 µM and a Ki of 0.242 µM. Also, the IC50 in series [2] is more than 10 µM.

Consider `CC[C@@H]1NC(=O)[C@H](CCCNC(=N)N)NC(=O)[C@H](NC(=O)C(C)C)CCCCNC(=O)[C@@H](c2ccccc2)NC1=O` (Isobutyryl-[dK]R[Abu][dPhg]; lactam 1-C), for which the IC50 in series [1] is 0.298 µM; in series [2] it was more than 10 µM; with MOLM-13, more than 100 µM; in the series on MV4-11 it was more than 100 µM; in the series with HL-60, more than 100 µM. In series [1], this molecule displayed a Ki of 0.0603 µM.

Take `CC[C@H]1NC(=O)[C@@H](CCCNC(=N)N)NC(=O)[C@@](C)(NC(=O)C(C)C)CCCCNC(=O)[C@H](c2ccccc2)NC1=O`: the IC50 in the series on MOLM-13, in the series with MV4-11 and in the series on HL-60 was more than 100 µM each time.

As to `CC[C@@H]1NC(=O)[C@H](CCCNC(=N)N)NC(=O)[C@H](NC(=O)C(C)C)CCCNC(=O)[C@@H](c2ccccc2)NC1=O` (Isobutyryl-[dOrn]R[Abu][dPhg]; lactam 1-C), the IC50 is 0.164 µM in series [1]; more than 10 µM in series [2]; more than 100 µM in the series with MOLM-13; more than 100 µM in the series on MV4-11; more than 100 µM with HL-60. The molecule also had a Ki in series [1] of 0.0329 µM.

Take `CC[C@@H]1NC(=O)[C@H](CCCNC(=N)NC)NC(=O)[C@](C)(NC(=O)C(C)C)CCCCNC(=O)[C@@H](c2ccccc2)NC1=O` (Isobutyryl-[d(αMeK)][Arg(Me)][Abu][dPhg]; lactam 1-C): the IC50 is 0.0011 µM in series [1]; 0.452 µM in series [2]; 3.6 µM with MOLM-13; 4.3 µM in the series on MV4-11; more than 100 µM in the series with HL-60. The Ki in series [1] is less than 0.001 µM.

On to `CC[C@@H]1NC(=O)[C@H](CCCNC(=N)NC)NC(=O)[C@](C)(NC(=O)C(C)C)CCNC(=O)[C@H](c2ccccc2)NC1=O`, for which the IC50 in series [1] was 0.002 µM; in series [2] it was 0.477 µM; in the series on MOLM-13, 14.3 µM; with MV4-11, 35 µM. Also, the Ki in series [1] was less than 0.001 µM.

`CC[C@@H]1NC(=O)[C@H](CCCNC(=N)N)NC(=O)[C@](C)(NC(=O)C(C)C)CCCCCNC(=O)[C@@H](c2ccccc2)NC1=O`: the IC50 in series [1] was 0.0026 µM; in series [2] it was 1.53 µM; with MOLM-13 it was 37.6 µM; with MV4-11, 15.1 µM; in the series with HL-60, more than 100 µM. The Ki in series [1] was less than 0.001 µM.
